Laboratory results: ChEMBL document CHEMBL4033782, “Structural Modification of Natural Product Tanshinone I Leading to Discovery of Novel Nitrogen-Enriched Derivatives with Enhanced Anticancer Profile and Improved Drug-like Properties” (J Med Chem, 2018)

Columns and labels:
[1] = Antiproliferative activity against human KB/VCR cells after 72 hrs by sulforhodamine B assay; format: functional, cell-based
In short: (§1)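 Cells grown in ATCC-specified medium with 10% heat-inactivated FBS, penicillin/streptomycin and 10 mM Hepes, at 37 °C under 5% CO2. Seeded, cultured overnight, then exposed to gradient concentrations for 72 h. Growth read by SRB staining; inhibition % = [1−(A450 treated/A450 control)]×100. IC50 obtained by the Logit method from independent experiments.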

[2] = Half life in rat liver microsomes at 0.1 uM up to 60 mins by LC-MS/MS analysis; format: ADME, microsome
In short: (§2)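 Compound at 0.1 μM final (0.01% DMSO, 0.005% BSA) incubated at 37 °C with human, rat or mouse liver microsomes (0.33 mg/mL protein) in 0.1 M Tris/HCl pH 7.4, with 5 mM MgCl2 and 1 mM NADPH. Samples taken at 0, 7, 17, 30 and 60 min, quenched by methanol precipitation, centrifuged, and parent measured by LC-MS/MS. T1/2 and Clint derived.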

[3] = Half life in mouse liver microsomes at 0.1 uM up to 60 mins by LC-MS/MS analysis; format: ADME, microsome; conditions: liver microsomes; in short: as §2
[4] = tested on: Liver; experiment: Intrinsic clearance in human liver microsomes assessed as per mg protein up to 60 mins by LC-MS/MS analysis; format: ADME, microsome; conditions: 1 h; in short: as §2
[5] = tested on: Liver; experiment: Intrinsic clearance in rat liver microsomes assessed per mg protein up to 60 mins by LC-MS/MS analysis; format: ADME, microsome; conditions: 1 h
In short: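 Liver microsomes (0.33 mg/mL protein) in 0.1 M Tris/HCl pH 7.4 with 5 mM MgCl2, 1 mM NADPH, compound at 0.1 μM final (0.01% DMSO, 0.005% BSA), 37 °C; samples at 0, 7, 17, 30, 60 min quenched in methanol, centrifuged, LC-MS/MS; T1/2 and Clint per g protein derived.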

[6] = tested on: Liver; experiment: Intrinsic clearance in mouse liver microsomes assessed per mg protein up to 60 mins by LC-MS/MS analysis; format: ADME, microsome; conditions: 1 h; in short: as §2
[7] = Half life in Sprague-Dawley rat at 3.0 mg/kg, po; format: ADME, organism-based; conditions: in vivo
In short: (§3)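 Male SD rats dosed i.v. at 1.0 mg/kg or orally at 3.0 mg/kg. Vehicle is DMSO, Tween 80 and normal saline. Plasma concentration–time data give CL, Vss, T1/2, Cmax, Tmax, MRT, AUC and oral bioavailability F.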

[8] = Half life in Sprague-Dawley rat at 1.0 mg/kg, iv; format: ADME, organism-based; conditions: in vivo; in short: as §3
[9] = Cmax in Sprague-Dawley rat at 3.0 mg/kg, po; format: ADME, organism-based; set-up: dose 3 mg/kg, route oral; conditions: in vivo; in short: as §3
[10] = AUC in Sprague-Dawley rat at 3.0 mg/kg, po; format: ADME, organism-based; conditions: in vivo; in short: as §3
[11] = AUC in Sprague-Dawley rat at 1.0 mg/kg, iv; format: ADME, organism-based; conditions: in vivo; in short: as §3
[12] = MRT (infinity) in Sprague-Dawley rat at 3.0 mg/kg, po; format: ADME, organism-based; conditions: in vivo
In short: (§4)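 Male SD rats dosed orally at 3.0 mg/kg in DMSO/Tween 80/normal saline; plasma profile gives T1/2, Cmax, Tmax, AUC, MRT; F from comparison with 1.0 mg/kg i.v. dosing.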

[13] = MRT (infinity) in Sprague-Dawley rat at 1.0 mg/kg, iv; format: ADME, organism-based; conditions: in vivo
In short: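 Male SD rats given 1.0 mg/kg i.v. in DMSO/Tween 80/normal saline vehicle; plasma concentration–time profile used for clearance, Vss, MRT.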

[14] = Oral bioavailability in Sprague-Dawley rat at 3.0 mg/kg; format: ADME, organism-based; conditions: in vivo; in short: as §4
[15] = tested on: HUVEC; experiment: Antiproliferative activity against human HUVEC cells after 72 hrs by sulforhodamine B assay; format: cell-based; in short: as §1
[16] = tested on: A549; experiment: Antiproliferative activity against human A549 cells after 72 hrs by sulforhodamine B assay; format: functional, cell-based; conditions: A549, 72 h; in short: as §1
[17] = tested on: MGC-803; experiment: Antiproliferative activity against human MGC803 cells after 72 hrs by sulforhodamine B assay; format: functional, cell-based; conditions: MGC-803, 72 h; in short: as §1
[18] = tested on: BEL-7404 tumor cell line; experiment: Antiproliferative activity against human Bel7404 cells after 72 hrs by sulforhodamine B assay; format: functional, cell-based; conditions: BEL-7404, 72 h; in short: as §1
[19] = tested on: DU-145; experiment: Antiproliferative activity against human DU145 cells after 72 hrs by sulforhodamine B assay; format: functional, cell-based; conditions: DU-145, 72 h; in short: as §1
[20] = tested on: BT-474; experiment: Antiproliferative activity against human BT474 cells after 72 hrs by sulforhodamine B assay; format: functional, cell-based; conditions: BT-474, 72 h; in short: as §1
[21] = tested on: NCI-H460; experiment: Antiproliferative activity against human H460 cells after 72 hrs by sulforhodamine B assay; format: functional, cell-based; conditions: NCI-H460, 72 h; in short: as §1
[22] = tested on: HCT-116; experiment: Induction of apoptosis in human HCT116 cells assessed as late apoptotic cells at 0.5 uM after 48 hrs by Annexin V-FITC/propidium iodide staining-based FACS analysis (reference value: 5.74%); format: functional
[23] = tested on: HCT-116; experiment: Induction of apoptosis in human HCT116 cells assessed as early apoptotic cells at 1 uM after 48 hrs by Annexin V-FITC/propidium iodide staining-based FACS analysis (reference value: 2.35%); format: functional
[24] = tested on: HCT-116; experiment: Induction of apoptosis in human HCT116 cells assessed as late apoptotic cells at 1 uM after 48 hrs by Annexin V-FITC/propidium iodide staining-based FACS analysis (reference value: 5.74%); format: functional
[25] = tested on: HCT-116; experiment: Induction of apoptosis in human HCT116 cells assessed as early apoptotic cells at 2 uM after 48 hrs by Annexin V-FITC/propidium iodide staining-based FACS analysis (reference value: 2.35%); format: functional
[26] = tested on: HCT-116; experiment: Induction of apoptosis in human HCT116 cells assessed as late apoptotic cells at 2 uM after 48 hrs by Annexin V-FITC/propidium iodide staining-based FACS analysis (reference value: 5.74%); format: functional
[27] = tested on: HCT-116; experiment: Induction of apoptosis in human HCT116 cells pretreated with Z-VAD-FMK pan-caspase inhibitor for 1 hr assessed as late apoptotic cells at 0.5 uM after 48 hrs by Annexin V-FITC/propidium iodide staining-based FACS analysis (reference value: 3.15%); format: functional; set-up: scale not given: the % may be the effect or the level left
[28] = tested on: HCT-116; experiment: Induction of apoptosis in human HCT116 cells pretreated with Z-VAD-FMK pan-caspase inhibitor for 1 hr assessed as early apoptotic cells at 1 uM after 48 hrs by Annexin V-FITC/propidium iodide staining-based FACS analysis (reference value: 1.34%); format: functional; set-up: scale not given: the % may be the effect or the level left
[29] = tested on: HCT-116; experiment: Induction of apoptosis in human HCT116 cells pretreated with Z-VAD-FMK pan-caspase inhibitor for 1 hr assessed as late apoptotic cells at 2 uM after 48 hrs by Annexin V-FITC/propidium iodide staining-based FACS analysis (reference value: 3.15%); format: functional; set-up: scale not given: the % may be the effect or the level left
[30] = tested on: Mus musculus; experiment: Toxicity in BALB/C nude mouse xenografted with human HCT116 cells assessed as body weight loss at 30 mg/kg, ip once daily for 14 days starting on day 14 post tumor implantation measured every 4 days during compound dosing; format: organism-based; conditions: in vivo
In short: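 Male BALB/c nude mice (18–20 g) with subcutaneous HCT116 implants in right axilla; treatment from day 14 once tumors exceeded 100 mm3, randomized (6/treated, 10/control group); 10 mg/kg i.v. or 30 mg/kg i.p. daily for 14 days in 1% DMSO/saline; 5-FU 15 mg/kg as reference; body weight tracked, mean ± SD of 6 mice.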

SMILES: CCN(CC)CCCn1c2c(c3ccccc3c1=O)C(=O)C(=O)c1cc(C)oc1-2
- IC50 [1]: 330 nM
- half-life at 0.1 µM [2]: 75.8 min
- half-life at 0.1 µM [3]: 54.5 min
- intrinsic clearance [4]: 23.5 mL/min/g
- intrinsic clearance [5]: 27.7 mL/min/g
- intrinsic clearance [6]: 38.5 mL/min/g
- half-life [7]: 155 min
- half-life [8]: 90.6 min
- Cmax [9]: 33.7 ng/mL
- AUC [10]: 81.4 ng·h/mL
- AUC [11]: 114 ng·h/mL
- MRT inf [12]: 3.72 h
- MRT inf [13]: 50.1 min
- bioavailability [14]: 21%
- IC50 [15]: 2520 nM
- IC50 [16]: 190 nM
- IC50 [17]: 260 nM
- IC50 [18]: 360 nM
- IC50 [19]: 220 nM
- IC50 [20]: 770 nM
- IC50 [21]: 170 nM
- Activity [22]: 4.19%
- Activity [23]: 8.61%
- Activity [24]: 9.09%
- Activity [25]: 23.98%
- Activity [26]: 32.63%
- Activity [27]: 4.09%
- Activity [28]: 2.99%
- Activity [29]: 22.49%
- Activity [30]: Non-Toxic
